Screens (PubChem BioAssay)
Only some compounds are listed: those with a hit (about 2.2% of all), similar ones and a draw of the others.
PDI inh – inhibitors of human PDI, primary screen, biochemical, turbidity, single point, plate reader. PDI insulin aggregation turbidity, A650, 90 min. inhibition, % at 10 µM. 350,000 compounds, 0.052% hits. AID 588391, 2011;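 active = mean inhibition across replicates of 30% or more, whatever share of single replicates reach that level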
Target sequence (P07237 whole entry, looked up): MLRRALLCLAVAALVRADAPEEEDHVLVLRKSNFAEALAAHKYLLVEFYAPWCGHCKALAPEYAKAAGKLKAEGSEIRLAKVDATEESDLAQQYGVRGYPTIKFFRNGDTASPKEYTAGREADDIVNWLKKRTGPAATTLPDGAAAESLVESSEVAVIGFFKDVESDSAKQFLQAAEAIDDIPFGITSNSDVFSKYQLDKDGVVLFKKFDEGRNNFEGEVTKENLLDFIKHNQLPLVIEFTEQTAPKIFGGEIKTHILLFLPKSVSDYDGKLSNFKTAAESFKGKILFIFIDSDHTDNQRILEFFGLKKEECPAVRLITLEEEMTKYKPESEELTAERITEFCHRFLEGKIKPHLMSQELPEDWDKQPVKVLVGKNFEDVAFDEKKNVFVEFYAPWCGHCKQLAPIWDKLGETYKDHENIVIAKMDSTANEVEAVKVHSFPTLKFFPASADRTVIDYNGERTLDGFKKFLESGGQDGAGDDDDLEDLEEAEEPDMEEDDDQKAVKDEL
Ecoli rRNA inh – reduced GFP signal of wild-type E. coli, primary screen, bacterial rRNA inhibitor project, GFP/RFP fluorescence, OD600, single point | 350,000 compounds, 1.6% hits | E. coli WT GFP vs humanized-ribosome RFP mutants, 24 h; hits give low values; DMSO median 0, no signal -100 | GFP signal change (wild-type ribosome), % (test concentration not listed);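 active = significant combined selectivity score with lowered wild-type GFP, culture density cut under 30%, mutant RFP and density less affected; inactive = any of these conditions unmet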
PvdQ acylase – P. aeruginosa PvdQ acylase inhibitors, primary screen, biochemical, fluorescence, plate reader and imaging, single point; purified PvdQ acylase; inhibition, % at 10 µM; 340,000 compounds, 0.063% hits; AID 488965, 2010; in the data active = inhibition above about 30%, passing the limit was not always enough;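 note: 0% = vehicle neutral wells and 100% = reference inhibitor wells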
FN deposition inh – inhibitors of fibronectin matrix deposition, primary screen, AH1F cells, Alexa488-fibronectin fluorescence, plate reader | AH1F fibroblasts, overnight | inhibition, % at 12.6 µM | 350,000 compounds, 0.086% hits | AID 743247, 2014;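 active = mean inhibition across replicates of 30% or more, regardless of how many single replicates reach that level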;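 note: positive control wells lacked labelled fibronectin entirely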
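Assay system: AH1F fibroblasts / Quantity: 10000 cells per well / Medium: DMEM plus 2% serum, read in PBS / Reagent: labelled fibronectin 24 nM / Dosing: single dose, pinned / Times: 1 h cell attachment, overnight exposure to compound and label / Signal: fluorescence, ex 485 nm, em 525 nm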
HIV Env fusion – inhibitors of HIV-1 Env-driven cell-cell fusion, primary screen, HeLa-JRFL effector, CEM21 target cells, luciferase | inhibition, % at 12.3 µM | 360,000 compounds, 1.1% hits;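 active = mean replicate inhibition score of at least 50 and every replicate individually at or above 50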;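 note: 0% = plate neutral controls and 100% = maraviroc near 300 nM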
ERp5 block – inhibitors of ERp5-driven insulin aggregation, primary screen, biochemical, turbidity, absorbance 650 nm, single point. 90 min. Protein disulfide-isomerase A6 (Homo sapiens), Q15084. AID 651711, 2012. inhibition, % at 9.99 µM. 350,000 compounds, 0.05% hits;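 active = mean replicate inhibition above about 25%, with every replicate also reaching it, limit read from the data, passing the limit was not always enough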
* hit, by the source's call; [ ] = remark or other dose.

What do the screens show for `CC=Cc1ccc2n(c1=O)C[C@@H]1[C@@H](CO)[C@H](C(=O)OC)[C@H]2N1CC1CC1` (mixture of isomers)?
Ecoli rRNA inh: 2; ERp5 block: 0

What do the screens show for `CN(CC1COc2ccccc2O1)c1nc(-c2cccnc2)nc2ccccc12` (stereo unspecified)?
PDI inh: -1; PvdQ acylase: -30; HIV Env fusion: 65*

How did O=C(Cc1ccccn1)N1CCCCN2[C@@H](CO)[C@@H](c3ccc(-c4ccccc4)cc3)[C@@H]2C1 do in these assays?
Ecoli rRNA inh: 3; ERp5 block: 1

How did COC(=O)[C@H]1[C@H](CO)[C@H]2Cn3c(ccc(C4=CCCCC4)c3=O)[C@@H]1N2CC1CCCC1 do in these assays?
Ecoli rRNA inh: -4; ERp5 block: -1

What do the screens show for `CN(C)CC#Cc1ccc([C@@H]2[C@H](CO)N3CCCCN(C(=O)Cc4ccccn4)C[C@@H]23)cc1`?
Ecoli rRNA inh: 3; FN deposition inh: -4; ERp5 block: -5

What do the screens show for `C[C@H]1CCCC(=O)CCCCCc2cc(O)cc(O)c2C(=O)O1`?
PDI inh: inconclusive; PvdQ acylase: -7; FN deposition inh: -2; HIV Env fusion: 12; ERp5 block: -4

What do the screens show for `Cc1nc2ccccc2c(=O)n1/N=C/c1cc(Br)cc(Br)c1O`?
PDI inh: 1; Ecoli rRNA inh: -22*; PvdQ acylase: -4; FN deposition inh: 8; HIV Env fusion: 13; ERp5 block: 0

Results for CC=Cc1ccc2n(c1=O)C[C@H]1[C@H](CO)[C@@H](C(=O)OC)[C@@H]2N1S(=O)(=O)c1cccc(C)c1 (mixture of isomers) ?
Ecoli rRNA inh: 0; HIV Env fusion: -2[16.7 µM]; ERp5 block: 2

What do the screens show for `O=c1c2ccccc2nc(/C=C/c2ccc(O)cc2)n1-c1ccccc1O`?
PDI inh: 13; Ecoli rRNA inh: -27*; PvdQ acylase: -6; FN deposition inh: 1; HIV Env fusion: 20; ERp5 block: 0

What do the screens show for `CC1OC(OC2C=C3CCC4C(CCC5(C)C(c6ccc(=O)oc6)CCC45O)C3(C)CC2)C(O)C(OC2OC(CO)C(O)C(O)C2O)C1O` (stereo unspecified)?
PDI inh: 10; PvdQ acylase: -15; FN deposition inh: -7; HIV Env fusion: 63*; ERp5 block: -5

Results for COC(=O)C1=C(c2cc3ccccc3o2)C[C@@H]2CC[C@H]1N2C(=O)NCc1cccc2ccccc12 ?
PDI inh: -5; PvdQ acylase: 3; FN deposition inh: -1; HIV Env fusion: 101*

Results for CC(=O)N1C[C@@H]2C(c3ccccc3)[C@H](C1)N2CC1CC1 (stereo partly specified) ?
Ecoli rRNA inh: 1; FN deposition inh: 3

How did Cc1cccc(NP(=O)(Oc2ccccc2F)Oc2ccccc2F)c1C do in these assays?
PDI inh: -16; Ecoli rRNA inh: -29*; PvdQ acylase: -11; FN deposition inh: 0; ERp5 block: 3

What do the screens show for `O=C(Nc1ccc(C(F)(F)F)cc1)c1cccn(Cc2ccc3c(c2)OC(F)(F)O3)c1=O`?
PDI inh: -2; PvdQ acylase: 4; FN deposition inh: 5; HIV Env fusion: 106*

How did CP(=O)(O)CN1CCCCC1 do in these assays?
PDI inh: -4; Ecoli rRNA inh: 14; PvdQ acylase: 0; FN deposition inh: 6; HIV Env fusion: 6; ERp5 block: 5

How did CC(=O)O[C@H]1CCC2C3CCC4=CC(=O)CCC4=C3C=C[C@@]21C (stereo partly specified) do in these assays?
PDI inh: 17; Ecoli rRNA inh: -18*; PvdQ acylase: -12; FN deposition inh: 5; HIV Env fusion: 12; ERp5 block: -2

What do the screens show for `CS(=O)(=O)N1CC2NC(C1)C2c1ccc(Br)cc1` (stereo unspecified)?
Ecoli rRNA inh: -3; FN deposition inh: -13
